The results in this text go back to ChEMBL document CHEMBL3525906, “A comprehensive assessment of repaglinide metabolic pathways: impact of choice of in vitro system and relative enzyme contribution to in vitro clearance” (Drug Metab Dispos, 2012).

The species named for data set [1] is Homo sapiens. As to the kind of experiment: Unbound intrinsic clearance in human hepatic S9 fraction assessed as ketoconazole-mediated inhibition of 3'-hydroxy repaglinide intrinsic clearance at 0.5 to 150 uM by LC-MS/MS method.
A short description of data set [2]: Retention time of the compound by LC-MS/MS method. The format is physicochemical.
Data set [3] in a line: Ratio of human recombinant CYP2C8-mediated unbound intrinsic clearance to human recombinant CYP3A4-mediated unbound intrinsic clearance. The format is ADME. The conditions noted are these: recombinant enzyme.
The nature of data set [4]: Ratio of human recombinant CYP2C8-mediated unbound intrinsic clearance to human recombinant CYP3A5-mediated unbound intrinsic clearance. It counts as ADME. The conditions noted are these: recombinant enzyme.
Data set [5] can be described thus: Ratio of human recombinant CYP3A4-mediated unbound intrinsic clearance to human recombinant CYP2C8-mediated unbound intrinsic clearance. The format is ADME. Conditions: recombinant enzyme.
Data set [6] can be described thus: Ratio of human recombinant CYP3A4-mediated unbound intrinsic clearance to human recombinant CYP3A5-mediated unbound intrinsic clearance. Conditions: recombinant enzyme. It counts as ADME.
The species named for data set [7] is Homo sapiens. Kind of data set: Unbound intrinsic clearance in human hepatic S9 fraction assessed as gemfibrozil glucuronide-mediated inhibition of 2-despiperidyl-2-amino repaglinide intrinsic clearance at 0.5 to 150 uM by LC-MS/MS method.
The nature of data set [8]: Unbound intrinsic clearance in human hepatic S9 fraction assessed as IC50 for disulfiram-mediated inhibition of 2-despiperidyl-2-(5-carboxypentylamine) repaglinide formation at 10, 25 and 50 uM by LC-MS/MS method.
Data set [9] deals with Cytochrome P450 3A5 (Homo sapiens, UniProt P20815). As to the kind of experiment: Drug metabolism assessed as human recombinant CYP3A5-mediated metabolite formation at 0.5 to 150 uM by LC-MS/MS method. The conditions noted are these: recombinant enzyme. It counts as ADME. In outline:
(§1)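 Recombinant P450 (CYP2C8 50, CYP3A4 30, CYP3A5 100; units not given) incubated 10 min at 37°C with repaglinide (8 concentrations, 0.5–150 μM) in 0.1 M phosphate pH 7.4, 10 mM MgCl2, NADPH-regenerating system (1 mM NADP+, isocitrate/isocitrate dehydrogenase). Quenched with ice-cold methanol plus indomethacin internal standard. M1, M2, M4 quantified by LC-MS/MS against authentic standards. Michaelis-Menten fit; mean ± SD, n=3.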

Data set [10] can be described thus: Unbound intrinsic clearance in human hepatic S9 fraction assessed as 10 uM disulfiram-mediated inhibition of 2-despiperidyl-2-(5-carboxypentylamine) repaglinide formation at 0.5 to 150 uM by LC-MS/MS method. The conditions noted are these: s9, 150 µM. The format is tissue-based, Liver.
Data set [11] deals with T1, Cytochrome P450 2C8 (Homo sapiens, UniProt P10632).
T1 sequence (P10632 whole entry): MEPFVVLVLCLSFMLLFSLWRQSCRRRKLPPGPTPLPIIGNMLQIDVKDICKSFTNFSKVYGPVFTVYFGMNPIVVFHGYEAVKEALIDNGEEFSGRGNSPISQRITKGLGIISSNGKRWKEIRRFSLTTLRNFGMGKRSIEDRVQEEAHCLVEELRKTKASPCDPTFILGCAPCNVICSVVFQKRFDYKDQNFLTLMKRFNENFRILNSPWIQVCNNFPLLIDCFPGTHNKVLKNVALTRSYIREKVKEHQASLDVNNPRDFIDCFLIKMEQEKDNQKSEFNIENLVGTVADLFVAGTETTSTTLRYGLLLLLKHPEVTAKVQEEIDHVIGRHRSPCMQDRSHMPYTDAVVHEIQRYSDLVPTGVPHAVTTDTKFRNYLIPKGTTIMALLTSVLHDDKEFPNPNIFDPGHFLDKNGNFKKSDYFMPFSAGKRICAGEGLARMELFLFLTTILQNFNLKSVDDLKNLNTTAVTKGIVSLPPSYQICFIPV
Kind of data set: Drug metabolism assessed as human recombinant CYP2C8-mediated metabolite formation at 0.5 to 150 uM by LC-MS/MS method. Conditions: recombinant enzyme. The format is ADME. The procedure, abridged:
as §1

For data set [12], the target named is Cytochrome P450 3A4 (Homo sapiens, UniProt P08684). As to the kind of experiment: Drug metabolism assessed as human recombinant CYP3A4-mediated metabolite formation at 0.5 to 150 uM by LC-MS/MS method. It counts as ADME. Conditions: recombinant enzyme. In outline:
as §1

Substrate in data set [13]: CCOc1cc(CC(=O)N[C@@H](CC(C)C)c2ccccc2N2CCCCC2)ccc1C(=O)O
As to the kind of experiment: Activity of human recombinant CYP3A5 expressed in insect cells assessed as enzyme-mediated 2-despiperidyl-2-amino repaglinide formation by LC-MS/MS method. It counts as ADME. In outline: as §1

Substrate in data set [14]: CCOc1cc(CC(=O)N[C@@H](CC(C)C)c2ccccc2N2CCCCC2)ccc1C(=O)O
As to the kind of experiment: Activity of human recombinant CYP3A5 expressed in insect cells assessed as enzyme-mediated 2-despiperidyl-2-amino repaglinide formation per picomole of protein at 0.5 to 150 uM by LC-MS/MS method. It counts as ADME. In outline:
as §1

Substrate in data set [15]: CCOc1cc(CC(=O)N[C@@H](CC(C)C)c2ccccc2N2CCCCC2)ccc1C(=O)O
Kind of data set: Activity of human recombinant CYP3A5 expressed in insect cells assessed as enzyme-mediated 3'-hydroxy repaglinide formation per picomole of protein at 0.5 to 150 uM by LC-MS/MS method. It counts as ADME. The procedure, abridged: as §1

Substrate in data set [16]: CCOc1cc(CC(=O)N[C@@H](CC(C)C)c2ccccc2N2CCCCC2)ccc1C(=O)O
Kind of data set: Activity of human recombinant CYP2C8 expressed in insect cells assessed as enzyme-mediated 2-despiperidyl-2-amino repaglinide formation by LC-MS/MS method. It counts as ADME. In outline:
as §1

Substrate in data set [17]: CCOc1cc(CC(=O)N[C@@H](CC(C)C)c2ccccc2N2CCCCC2)ccc1C(=O)O
As to the kind of experiment: Activity of human recombinant CYP2C8 expressed in insect cells assessed as enzyme-mediated 3'-hydroxy repaglinide formation by LC-MS/MS method. It counts as ADME. The procedure, abridged:
as §1

Substrate in data set [18]: CCOc1cc(CC(=O)N[C@@H](CC(C)C)c2ccccc2N2CCCCC2)ccc1C(=O)O
Kind of data set: Activity of human recombinant CYP2C8 expressed in insect cells assessed as enzyme-mediated 3'-hydroxy repaglinide formation per picomole of protein at 0.5 to 150 uM by LC-MS/MS method. The format is ADME. In outline: as §1

Substrate in data set [19]: CCOc1cc(CC(=O)N[C@@H](CC(C)C)c2ccccc2N2CCCCC2)ccc1C(=O)O
As to the kind of experiment: Activity of human recombinant CYP2C8 expressed in insect cells assessed as enzyme-mediated 2-despiperidyl-2-amino repaglinide formation per picomole of protein at 0.5 to 150 uM by LC-MS/MS method. It counts as ADME. In outline:
as §1

Sequence of Cytochrome P450 3A4 (P08684 whole entry): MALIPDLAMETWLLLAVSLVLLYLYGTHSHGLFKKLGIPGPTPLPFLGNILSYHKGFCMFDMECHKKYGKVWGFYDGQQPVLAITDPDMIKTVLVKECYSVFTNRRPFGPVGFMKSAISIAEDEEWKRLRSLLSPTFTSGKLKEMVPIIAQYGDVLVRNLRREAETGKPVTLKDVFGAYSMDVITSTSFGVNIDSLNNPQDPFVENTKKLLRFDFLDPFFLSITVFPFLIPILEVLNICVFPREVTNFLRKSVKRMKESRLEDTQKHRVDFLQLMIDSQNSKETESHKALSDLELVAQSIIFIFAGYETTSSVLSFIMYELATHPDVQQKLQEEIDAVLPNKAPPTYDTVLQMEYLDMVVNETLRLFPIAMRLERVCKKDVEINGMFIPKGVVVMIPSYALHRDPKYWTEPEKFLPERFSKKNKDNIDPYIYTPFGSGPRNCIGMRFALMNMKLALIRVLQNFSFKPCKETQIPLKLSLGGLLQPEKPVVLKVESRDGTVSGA

In the case of `CCOc1cc(CC(=O)N[C@@H](CC(C)C)c2ccccc2N2CCCC(O)C2)ccc1C(=O)O` (stereo partly drawn), the “inhibition (INH)” value in [1] is under 30%. The same molecule gave a Retention_time in [2] of 2.9 min. The Ratio in [3] is given as 35; in [4] it was 360.

On to `CCOc1cc(CC(=O)N[C@@H](CC(C)C)c2ccccc2N)ccc1C(=O)O`, for which the Ratio in data set [5] worked out at 32; in [6], 85. Further, in data set [2], the Retention_time is 2.7 min. Besides, the “inhibition (INH)” value in data set [7] is under 30%.

In the case of `CCOc1cc(CC(=O)N[C@@H](CC(C)C)c2ccccc2NCCCCC(=O)O)ccc1C(=O)O`, the concentration for half-maximal inhibition (IC50) in data set [8] stood at 1.2 µM. Further, the Drug metabolism in [9], in [11] and in [12] was under 1 nM in each case. In addition, the Retention_time in data set [2] was determined as 2.8 min. Moreover, in [10], the “inhibition (INH)” value is on record as 89%.

In the case of `COc1ccc2c(c1)c(CC(=O)O)c(C)n2C(=O)c1ccc(Cl)cc1` [INDOMETHACIN], the Retention_time in [2] is 3 min.

In turn, `CCOc1cc(CC(=O)N[C@@H](CC(C)C)c2ccccc2N2CCCCC2)ccc1C(=O)O[C@@H]1O[C@H](C(=O)O)[C@@H](O)[C@H](O)[C@H]1O` displayed a Retention_time in data set [2] of 3.4 min.

B1: Cytochrome P450 3A5 (Homo sapiens) (protein)
chain: MDLIPNLAVETWLLLAVSLVLLYLYGTRTHGLFKRLGIPGPTPLPLLGNVLSYRQGLWKFDTECYKKYGKMWGTYEGQLPVLAITDPDVIRTVLVKECYSVFTNRRSLGPVGFMKSAISLAEDEEWKRIRSLLSPTFTSGKLKEMFPIIAQYGDVLVRNLRREAEKGKPVTLKDIFGAYSMDVITGTSFGVNIDSLNNPQDPFVESTKKFLKFGFLDPLFLSIILFPFLTPVFEALNVSLFPKDTINFLSKSVNRMKKSRLNDKQKHRLDFLQLMIDSQNSKETESHKALSDLELAAQSIIFIFAGYETTSSVLSFTLYELATHPDVQQKLQKEIDAVLPNKAPPTYDAVVQMEYLDMVVNETLRLFPVAIRLERTCKKDVEINGVFIPKGSMVVIPTYALHHDPKYWTEPEEFRPERFSKKKDSIDPYIYTPFGTGPRNCIGMRFALMNMKLALIRVLQNFSFKPCKETQIPLKLDTQGLLQPEKPIVLKVDSRDGTLSGE
In the case of B1, in data set [13], the Km turned out to be 66 µM. Further, the kcat in [14] turned out to be 0.00133 s⁻¹; in [15], 0.000833 s⁻¹.

B2: Cytochrome P450 2C8 (Homo sapiens) (protein)
chain: MEPFVVLVLCLSFMLLFSLWRQSCRRRKLPPGPTPLPIIGNMLQIDVKDICKSFTNFSKVYGPVFTVYFGMNPIVVFHGYEAVKEALIDNGEEFSGRGNSPISQRITKGLGIISSNGKRWKEIRRFSLTTLRNFGMGKRSIEDRVQEEAHCLVEELRKTKASPCDPTFILGCAPCNVICSVVFQKRFDYKDQNFLTLMKRFNENFRILNSPWIQVCNNFPLLIDCFPGTHNKVLKNVALTRSYIREKVKEHQASLDVNNPRDFIDCFLIKMEQEKDNQKSEFNIENLVGTVADLFVAGTETTSTTLRYGLLLLLKHPEVTAKVQEEIDHVIGRHRSPCMQDRSHMPYTDAVVHEIQRYSDLVPTGVPHAVTTDTKFRNYLIPKGTTIMALLTSVLHDDKEFPNPNIFDPGHFLDKNGNFKKSDYFMPFSAGKRICAGEGLARMELFLFLTTILQNFNLKSVDDLKNLNTTAVTKGIVSLPPSYQICFIPV
Turning to B2, the Km was determined as 25 µM in data set [16] and 5.7 µM in data set [17]. Besides, the kcat in data set [18] stood at 0.00583 s⁻¹; in [19], 0.00133 s⁻¹.

For orientation: IC50 means the concentration at which inhibition is half-maximal. Usually Km stands for the substrate concentration at which the rate is half of its maximum. By kcat is commonly meant the number of substrate molecules converted per active site and unit of time at saturation.
